Measured values: ChEMBL document CHEMBL5584273, “Investigation of Isobactin Analogues of Teixobactin” (ACS Med Chem Lett, 2024)
Bridge positions count the residues as written; N and C are the ends. Square brackets hold non-standard residues; d marks the D form. Side chains are listed from the residue outwards. Peptide text beside a SMILES is read from it. I, II: the chains in the order shown. * marks the point of attachment. Ser(O-(NMe-dPhe-Ile)) = CC[C@H](C)[C@H](NC(=O)[C@@H](Cc1ccccc1)NC)C(=O)OC[C@H](N)C(=O)*; d(aIle) = CC[C@H](C)[C@@H](N)C(=O)O; dNMeF = CN[C@H](Cc1ccccc1)C(=O)O; Chg = N[C@H](C(=O)O)C1CCCCC1

Experiments:
Erythrocyte = test: Hemolytic activity in human Red blood cell at 25 microg/ml in absence of polysorbate 80; assay type: toxicity, cell-based; settings: dose 25 µg/ml
In short: (§1)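 Human red blood cells were tested with and without 0.002% polysorbate 80. Triton X-100 served as the 100% lysis control and water (vehicle) as the 0% lysis control. 1.25 μM melittin was an added positive control.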

Staphylococcus aureus [1] = test: Antibiotic activity against methicillin-sensitive Staphylococcus aureus ATCC 29213 assessed as inhibition of bacterial growth incubated for 16 hrs in presence of 0.002% polysorbate 80; assay type: functional
In short: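 Overnight culture from glycerol stock in Mueller-Hinton broth at 37 °C with shaking; all media contain 0.002% polysorbate 80. DMSO stock (1 mg/mL) diluted in medium; 2-fold series, final 8–0.0078 μg/mL; inoculum ~5 × 10^5 CFU/mL (OD600-normalised).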

Staphylococcus aureus [2] = test: Antibiotic activity against methicillin-resistant Staphylococcus aureus ATCC 700698 assessed as inhibition of bacterial growth incubated for 16 hrs in presence of 0.002% polysorbate 80; assay type: functional
In short: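 Overnight culture from glycerol stock in brain heart infusion broth at 37 °C with shaking; all media contain 0.002% polysorbate 80. DMSO stock (1 mg/mL) diluted in medium; 2-fold series, final 8–0.0078 μg/mL; inoculum ~5 × 10^5 CFU/mL (OD600-normalised).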

[3] = Solubility in PBS buffer at pH 7.4 at 0.5 mg/ml by HPLC analysis; assay type: physicochemical
HeLa = test: Cytotoxicity against human HeLa cells at 50 uM by promega cytotox-glo assay; assay type: toxicity, cell-based
In short: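 HeLa cells were exposed to compound at concentrations up to 50 μM. Cytotoxicity was read with the Cytotox-Glo luminescent assay.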

[4] = Hemolytic activity in human Red blood cell assessed as hemolysis at 100 microg/ml in presence of 0.002% polysorbate 80 relative to control; assay type: toxicity, cell-based, Erythrocyte; settings: red blood cells (erythrocytes), at 100 µg/mL, read-out: Activity; in short: as §1
Enterococcus faecalis = test: Antibiotic activity against vancomycin-resistant Enterococcus faecalis ATCC 51299 assessed as inhibition of bacterial growth incubated for 16 hrs in presence of 0.002% polysorbate 80; assay type: functional
Bacillus subtilis = test: Antibiotic activity against Bacillus subtilis ATCC 6051 assessed as inhibition of bacterial growth incubated for 16 hrs in presence of 0.002% polysorbate 80; assay type: functional
In short: (§2)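 Broth microdilution in media containing 0.002% polysorbate 80. Overnight cultures were grown at 37 °C with shaking in Mueller-Hinton broth. Inoculum was set from background-corrected OD600 to about 5 × 10^5 CFU/mL final. 2-fold dilutions gave final 8 to 0.0078 μg/mL from a DMSO stock. Plates were incubated 16 h at 37 °C and OD600 was read. MIC is the lowest concentration with no growth. Run in quadruplicate technical replicates.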

[5] = tested on: Staphylococcus epidermidis; test: Antibiotic activity against Staphylococcus epidermidis ATCC 14990 assessed as inhibition of bacterial growth incubated for 16 hrs in presence of 0.002% polysorbate 80; assay type: functional
In short: as §2, with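 “final.” for “final. 2-fold dilutions gave final 8 to 0.0078 μg/mL from a DMSO stock.”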

Escherichia coli = test: Antibiotic activity against Escherichia coli ATCC 10798 assessed as inhibition of bacterial growth incubated for 16 hrs in presence of 0.002% polysorbate 80; assay type: functional; in short: as §2

Compound | Activity (Erythrocyte) | MIC (Staphylococcus aureus [1]) [µg/mL] | MIC (Staphylococcus aureus [2]) [µg/mL] | solubility [3] | Activity (HeLa) | hemolysis at 100 microg/ml [4] [%] | MIC (Enterococcus faecalis) [µg/mL] | MIC (Bacillus subtilis) [µg/mL] | MIC [5] [µg/mL] | MIC (Escherichia coli) [µg/mL]
CC[C@H](C)[C@H](NC(=O)[C@@H](Cc1ccccc1)NC)C(=O)N[C@@H](CO)C(=O)N[C@H](CCCNC(=N)N)C(=O)N[C@@H](C(=O)N[C@H](C(=O)OC[C@H](N)C(=O)N[C@H]1C(=O)N[C@@H](C)C(=O)N[C@@H](C2CCCCC2)C(=O)N[C@@H]([C@@H](C)CC)C(=O)O[C@H]1C)[C@@H](C)CC)[C@@H](C)CC (I: H-[dNMeF]IS[dR][d(aIle)]I / II: H-S[dT]A[Chg]I; ester I:C-II:1, II:2-II:C) | Non-Toxic | 1 | 1 | Insoluble | Toxic | 0 | – | – | – | –
CC[C@H](C)[C@H](NC(=O)[C@H](NC(=O)[C@@H](CCCNC(=N)N)NC(=O)[C@@H](N)COC(=O)[C@@H](NC(=O)[C@@H](Cc1ccccc1)NC)[C@@H](C)CC)[C@@H](C)CC)C(=O)N[C@@H](CO)C(=O)N[C@H]1C(=O)N[C@@H](C)C(=O)N[C@@H](C2CCCCC2)C(=O)N[C@@H]([C@@H](C)CC)C(=O)O[C@H]1C (H-S([Ile-dNMeF])[dR][d(aIle)]IS[dT]A[Chg]I; ester 6-C) | Non-Toxic | – | – | Insoluble | Toxic | 0 | 1 | – | – | –
CC[C@H](C)[C@H](NC(=O)[C@@H](Cc1ccccc1)NC)C(=O)OC[C@H](N)C(=O)N[C@H](CCCNC(=N)N)C(=O)N[C@@H](C(=O)N[C@H](C(=O)OC[C@H](N)C(=O)N[C@H]1C(=O)N[C@@H](C)C(=O)N[C@@H](CC(C)C)C(=O)N[C@@H]([C@@H](C)CC)C(=O)O[C@H]1C)[C@@H](C)CC)[C@@H](C)CC (H-S([Ile-d(aIle)-dR-Ser(O-(NMe-dPhe-Ile))])[dT]ALI; ester 2-C) | – | – | 1 | – | – | – | – | 0.016 | – | –
CC[C@H](C)[C@H](NC(=O)[C@@H](Cc1ccccc1)NC)C(=O)N[C@@H](CO)C(=O)N[C@H](CCCNC(=N)N)C(=O)N[C@@H](C(=O)N[C@H](C(=O)OC[C@H](N)C(=O)N[C@H]1C(=O)N[C@@H](C)C(=O)N[C@@H](CC(C)C)C(=O)N[C@@H]([C@@H](C)CC)C(=O)O[C@H]1C)[C@@H](C)CC)[C@@H](C)CC (I: H-[dNMeF]IS[dR][d(aIle)]I / II: H-S[dT]ALI; ester I:C-II:1, II:2-II:C) | – | 0.125 | – | – | – | – | 1 | – | 0.016 | –
CC[C@H](C)[C@H](NC(=O)[C@@H](Cc1ccccc1)NC)C(=O)N[C@@H](CO)C(=O)N[C@H](CCCNC(=N)N)C(=O)N[C@@H](C(=O)N[C@H](C(=O)N[C@@H](CO)C(=O)N[C@H]1C(=O)N[C@@H](C)C(=O)N[C@@H](C2CCCCC2)C(=O)N[C@@H]([C@@H](C)CC)C(=O)O[C@H]1C)[C@@H](C)CC)[C@@H](C)CC | – | – | – | Insoluble | Toxic | – | – | – | 0.125 | –
CC[C@H](C)[C@H](NC(=O)[C@@H](Cc1ccccc1)NC)C(=O)OC[C@H](N)C(=O)N[C@H](CCCNC(=N)N)C(=O)N[C@@H](C(=O)N[C@H](C(=O)OC[C@H](N)C(=O)N[C@H]1C(=O)N[C@@H](C)C(=O)N[C@@H](C2CCCCC2)C(=O)N[C@@H]([C@@H](C)CC)C(=O)O[C@H]1C)[C@@H](C)CC)[C@@H](C)CC (H-S([Ile-d(aIle)-dR-Ser(O-(NMe-dPhe-Ile))])[dT]A[Chg]I; ester 2-C) | Non-Toxic | – | 1 | Insoluble | Toxic | 0 | 1 | 0.125 | – | –
CN[C@H](CC(C)C)C(=O)N[C@H]1C(=O)N[C@@H](CC(N)=O)C(=O)N[C@H]2C(=O)N[C@H]3C(=O)N[C@H](C(=O)N[C@H](C(=O)O)c4cc(O)cc(O)c4-c4cc3ccc4O)[C@H](O)c3ccc(c(Cl)c3)Oc3cc2cc(c3O[C@@H]2O[C@H](CO)[C@@H](O)[C@H](O)[C@H]2O[C@H]2C[C@](C)(N)[C@H](O)[C@H](C)O2)Oc2ccc(cc2Cl)[C@H]1O [VANCOMYCIN] | – | – | – | – | – | – | > 8 | 0.5 | – | –
CC[C@H](C)[C@H](NC(=O)[C@@H](Cc1ccccc1)NC)C(=O)N[C@@H](CO)C(=O)N[C@H](CCC(N)=O)C(=O)N[C@@H](C(=O)N[C@H](C(=O)OC[C@H](N)C(=O)N[C@H]1C(=O)N[C@@H](C)C(=O)N[C@@H](C[C@H]2CNC(=N)N2)C(=O)N[C@@H]([C@@H](C)CC)C(=O)O[C@H]1C)[C@@H](C)CC)[C@@H](C)CC | – | 0.5 | 0.5 | – | – | – | 0.5 | 0.062 | 0.25 | > 8
CC[C@H](C)[C@H](NC(=O)[C@H](NC(=O)[C@@H](CCCNC(=N)N)NC(=O)[C@@H](N)COC(=O)[C@@H](NC(=O)[C@@H](Cc1ccccc1)NC)[C@@H](C)CC)[C@@H](C)CC)C(=O)N[C@@H](CO)C(=O)N[C@H]1C(=O)N[C@@H](C)C(=O)N[C@@H](CC(C)C)C(=O)N[C@@H]([C@@H](C)CC)C(=O)O[C@H]1C (H-S([Ile-dNMeF])[dR][d(aIle)]IS[dT]ALI; ester 6-C) | – | – | 0.5 | – | – | – | – | 0.008 | 0.031 | –
CC[C@H](C)[C@H](NC(=O)[C@@H](Cc1ccccc1)NC)C(=O)N[C@@H](CO)C(=O)N[C@H](CCCNC(=N)N)C(=O)N[C@@H](C(=O)N[C@H](C(=O)N[C@@H](CO)C(=O)N[C@H]1C(=O)N[C@@H](C)C(=O)N[C@@H](CC(C)C)C(=O)N[C@@H]([C@@H](C)CC)C(=O)O[C@H]1C)[C@@H](C)CC)[C@@H](C)CC | – | 0.25 | – | – | – | – | – | – | – | –
